Calls of active or inactive are those of the source. No cut-off for these calls is given here.
Assays:
[1] = target: T1, Macrophage migration inhibitory factor (Homo sapiens) (UniProt P14174); assay: Inhibition of recombinant His-tagged MIF tautomerase activity (unknown origin) at 25 uM using 4-HPP as substrate relative to control
T1 sequence (whole entry): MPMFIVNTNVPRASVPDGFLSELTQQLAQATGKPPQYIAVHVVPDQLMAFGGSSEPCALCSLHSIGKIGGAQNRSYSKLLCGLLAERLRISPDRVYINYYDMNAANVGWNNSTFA
How it was run: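 Single-point screen at final inhibitor 25 µM in 5% DMSO (from 10 mM DMSO stocks diluted in 0.4 M boric acid pH 6.2). MIF final 340 nM; reaction started with 4-HPP (final 0.5 mM; pre-equilibrated overnight in 50 mM ammonium acetate pH 6.0). Absorbance at 306 nm followed over time. Vehicle control 5% DMSO; no-MIF negative control. Mean of at least 2 independent experiments.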

[2] = target: T2, Macrophage migration inhibitory factor (Homo sapiens, UniProt P14174); assay: Inhibition of recombinant His-tagged MIF tautomerase activity (unknown origin) using 4-HPP as substrate
T2 sequence (P14174 whole entry): T1 sequence (whole entry)

[3] = target: T2, Macrophage migration inhibitory factor; assay: (§1) Inhibition of recombinant His-tagged MIF tautomerase activity (unknown origin) using 4-HPP as substrate pretreated for 40 mins followed by substrate addition
How it was run: (§2)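 Time-dependence test: inhibitor (125–0 µM, 1.6-fold series in 5% DMSO) preincubated with MIF (340 nM) for 2 or 40 min before 4-HPP was added (final 0.5 mM). IC50 curves were built from the 306 nm absorbance increase in boric acid pH 6.2, and the two preincubation times were compared.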

[4] = target: T2, Macrophage migration inhibitory factor; assay: (§3) Inhibition of recombinant His-tagged MIF tautomerase activity (unknown origin) using 4-HPP as substrate pretreated for 2 mins followed by substrate addition; how it was run: as §2
[5] = target: T1, Macrophage migration inhibitory factor (Homo sapiens); assay: Reversible inhibition of recombinant His-tagged MIF tautomerase activity (unknown origin) assessed as recovery of enzyme activity at 125 uM using 4-HPP as substrate by substrate dilution method
How it was run: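 Jump-dilution: MIF (34 µM) was mixed with inhibitor (125 µM, 5% DMSO), then diluted 100-fold into 4-HPP (0.5 mM) in boric acid. Absorbance at 306 nm was plotted against time to follow activity recovery. The control was treated the same way with 5% DMSO and no inhibitor.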

[6] = target: T1, Macrophage migration inhibitory factor (Homo sapiens); assay: Time-dependent inhibition of recombinant His-tagged MIF tautomerase activity (unknown origin) using 4-HPP as substrate; how it was run: as §2
[7] = target: T1, Macrophage migration inhibitory factor (Homo sapiens); assay: as §1; how it was run: as §2
[8] = target: T1, Macrophage migration inhibitory factor (Homo sapiens); assay: as §3; how it was run: as §2

Structure (SMILES)	inhibition [1]	also measured
CCN(CC)CCCN1C(=O)CC2C(=C(N)Oc3ccc(C)cc32)C1=O (stereo not given)	0%	
Cc1ccc2c(c1)C1CC(=O)N(CC(C)C)C(=O)C1=C(N)O2 (stereo not given)	0%	
COc1ccc2c(c1)OC(N)=C1C(=O)N(CCO)C(=O)CC12 (stereo not given)	0%	
COc1ccc2c(c1)OC(N)=C1C(=O)N(Cc3ccc(N)cc3)C(=O)CC12 (stereo not given)	0%	
NC1=C2C(=O)N(CCc3ccc(Cl)cc3)C(=O)CC2c2ccc(OCc3ccc(Cl)cc3)cc2O1 (stereo not given)	80%	IC50 [2]: 13 µM
NC1=C2C(=O)N(Cc3ccncc3)C(=O)CC2c2ccc(OCc3ccc(Cl)cc3)cc2O1 (stereo not given)	15%	
Cc1ccc2c(c1)C1CC(=O)N(CCc3cccs3)C(=O)C1=C(N)O2 (stereo not given)	10%	
COc1ccc2c(c1)OC(N)=C1C(=O)N(CC(C)C)C(=O)CC12 (stereo not given)	15%	
C=CCN1C(=O)CC2C(=C(N)Oc3cc(OCc4ccc(Cl)cc4)ccc32)C1=O (stereo not given)	10%	
CCOc1ccc2c(c1)OC(N)=C1C(=O)N(CC(C)C)C(=O)CC12 (stereo not given)	10%	
CCCCCCCCCCCCN1C(=O)CC2C(=C(N)Oc3ccc(C)cc32)C1=O (stereo not given)	50%	
CCOc1ccc2c(c1)OC(N)=C1C(=O)N(CCCN3CCOCC3)C(=O)CC12 (stereo not given)	0%	
COc1ccc2c(c1)OC(N)=C1C(=O)N(CCc3cccs3)C(=O)CC12 (stereo not given)	15%	
Cc1ccc2c(c1)C1CC(=O)N(CCc3ccc(Cl)cc3Cl)C(=O)C1=C(N)O2 (stereo not given)	20%	
Cc1ccc2c(c1)C1CC(=O)N(Cc3ccco3)C(=O)C1=C(N)O2 (stereo not given)	15%	
NC1=C2C(=O)N(CCc3c[nH]c4ccccc34)C(=O)CC2c2ccc(OCc3ccc(Cl)cc3)cc2O1 (stereo not given)	70%	IC50 [2]: 8 µM
CCOc1ccc2c(c1)OC(N)=C1C(=O)N(Cc3ccc(N)cc3)C(=O)CC12 (stereo not given)	0%	
CC(C)CN1C(=O)CC2C(=C(N)Oc3cc(OCc4ccc(Cl)cc4)ccc32)C1=O (stereo not given)	40%	
Cc1ccc2c(c1)C1CC(=O)N(Cc3ccc(N)cc3)C(=O)C1=C(N)O2 (stereo not given)	10%	

Structure (SMILES)	inhibition [1]	also measured
CCOc1ccc2c(c1)OC(N)=C1C(=O)N(Cc3cccnc3)C(=O)CC12 (stereo not given)	10%	
CCOc1ccc2c(c1)OC(N)=C1C(=O)N(CCc3c[nH]c4ccccc34)C(=O)CC12 (stereo not given)	10%	
COc1ccc2c(c1)OC(N)=C1C(=O)N(CCCN(C)C)C(=O)CC12 (stereo not given)	0%	
NC1=C2C(=O)N(Cc3ccc(N)cc3)C(=O)CC2c2ccc(OCc3ccc(Cl)cc3)cc2O1 (stereo not given)	45%	
COc1ccc2c(c1)OC(N)=C1C(=O)N(Cc3cccc4ccccc34)C(=O)CC12 (stereo not given)	25%	
NC1=C2C(=O)N(CCO)C(=O)CC2c2ccccc2O1 (stereo not given)	0%	
Cc1ccc2c(c1)C1CC(=O)N(Cc3cccnc3)C(=O)C1=C(N)O2 (stereo not given)	0%	
COCCN1C(=O)CC2C(=C(N)Oc3cc(C)ccc32)C1=O (stereo not given)	0%	
Cc1ccc2c(c1)OC(N)=C1C(=O)N(Cc3cccc4ccccc34)C(=O)CC12 (stereo not given)	35%	
NC1=C2C(=O)N(CCc3c[nH]c4ccccc34)C(=O)CC2c2ccccc2O1 (stereo not given)	15%	
CCCCCCCCCCCCN1C(=O)CC2C(=C(N)Oc3cc(OCC)ccc32)C1=O (stereo not given)	60%	IC50 [2]: 21 µM
COc1ccc2c(c1)OC(N)=C1C(=O)N(CCCN3CCOCC3)C(=O)CC12 (stereo not given)	0%	
Cc1ccc2c(c1)C1CC(=O)N(CCN3CCOCC3)C(=O)C1=C(N)O2 (stereo not given)	0%	
COc1ccc2c(c1)OC(N)=C1C(=O)N(Cc3ccco3)C(=O)CC12 (stereo not given)	0%	
CCOc1ccc2c(c1)OC(N)=C1C(=O)N(Cc3cccc4ccccc34)C(=O)CC12 (stereo not given)	50%	
CCOCCN1C(=O)CC2C(=C(N)Oc3cc(OCC)ccc32)C1=O (stereo not given)	0%	
Cc1ccc2c(c1)OC(N)=C1C(=O)N(CCc3ccc(Cl)cc3)C(=O)CC12 (stereo not given)	5%	
Cc1ccc2c(c1)OC(N)=C1C(=O)N(CCCN(C)C)C(=O)CC12 (stereo not given)	0%	
CCCCCCCCCCCCN1C(=O)CC2C(=C(N)Oc3ccccc32)C1=O (stereo not given)	60%	IC50 [3]: 13.8 µM; IC50 [4]: 13.5 µM; inhibition [5]: Active; TDI [6]: inactive; IC50 [2]: 18 µM

Structure (SMILES)	inhibition [1]	also measured
NC1=C2C(=O)N(CCc3ccc(Cl)cc3)C(=O)CC2c2ccccc2O1 (stereo not given)	15%	
NC1=C2C(=O)N(Cc3ccc(N)cc3)C(=O)CC2c2ccccc2O1 (stereo not given)	0%	
Cc1ccc2c(c1)C1CC(=O)N(CCO)C(=O)C1=C(N)O2 (stereo not given)	0%	
C#CCN1C(=O)CC2C(=C(N)Oc3cc(C)ccc32)C1=O (stereo not given)	0%	
Cc1ccc2c(c1)OC(N)=C1C(=O)N(Cc3ccc(N)cc3)C(=O)CC12 (stereo not given)	0%	
COCCCN1C(=O)CC2C(=C(N)Oc3cc(OC)ccc32)C1=O (stereo not given)	0%	
CCCCCCCCCCCCN1C(=O)CC2C(=C(N)Oc3cc(OCc4ccc(Cl)cc4)ccc32)C1=O (stereo not given)	80%	IC50 [2]: 7.1 µM
Cc1ccc2c(c1)OC(N)=C1C(=O)N(CCc3c[nH]c4ccccc34)C(=O)CC12 (stereo not given)	55%	inhibition [7]: Active; inhibition [8]: Active; TDI [6]: inactive; IC50 [2]: 6.2 µM
Cc1ccc2c(c1)C1CC(=O)N(CCc3c[nH]c4ccccc34)C(=O)C1=C(N)O2 (stereo not given)	25%	
CCOc1ccc2c(c1)OC(N)=C1C(=O)N(Cc3ccncc3)C(=O)CC12 (stereo not given)	0%	
NC1=C2C(=O)N(Cc3ccco3)C(=O)CC2c2ccccc2O1 (stereo not given)	0%	
COc1ccc2c(c1)OC(N)=C1C(=O)N(Cc3cccnc3)C(=O)CC12 (stereo not given)	0%	
COc1ccc2c(c1)OC(N)=C1C(=O)N(Cc3ccncc3)C(=O)CC12 (stereo not given)	0%	
Cc1ccc2c(c1)C1CC(=O)N(Cc3ccncc3)C(=O)C1=C(N)O2 (stereo not given)	0%	
Cc1ccc2c(c1)OC(N)=C1C(=O)N(CCc3ccc(Cl)cc3Cl)C(=O)CC12 (stereo not given)	20%	
CCOCCN1C(=O)CC2C(=C(N)Oc3cc(OCc4ccc(Cl)cc4)ccc32)C1=O (stereo not given)	10%	
Cc1ccc2c(c1)OC(N)=C1C(=O)N(Cc3ccncc3)C(=O)CC12 (stereo not given)	0%	
C#CCN1C(=O)CC2C(=C(N)Oc3cc(OC)ccc32)C1=O (stereo not given)	0%	
CCOc1ccc2c(c1)OC(N)=C1C(=O)N(CCc3ccc(Cl)cc3Cl)C(=O)CC12 (stereo not given)	30%	

Reference: ChEMBL document CHEMBL4184273, “Discovery of chromenes as inhibitors of macrophage migration inhibitory factor” (Bioorg Med Chem, 2018)
